Experimental data taken from the array DNA melting data of Ke et al. (doi:10.1101/2024.01.08.574731).

What was measured:
[1] = folding enthalpy; higher = less favourable; fluorescence melt of hairpins on a sequencing array, two-state fit; settings: sodium 0.088 M
In short: (§1)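 In 50 mM Na-HEPES pH 8.0 containing 25 mM NaCl, hairpins from the library on a sequenced MiSeq flow cell were imaged for Cy3 fluorescence at 2.5 °C steps up to 60 °C, with Cy3 and quencher oligos annealed. After normalisation to pre-quench Cy3 and to control constructs, two-state fits with bootstrapping gave melting temperature and folding enthalpy. Four replicates were combined by inverse-variance weighting, and fitted temperatures were shifted up by 9.35 °C to match UV melts.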

[2] = melting temperature; fluorescence melt of hairpins on a sequencing array, two-state fit, raised by 9.35 °C to match UV melts; settings: sodium 0.088 M
In short: as §1

| Sequence | folding enthalpy [1] [kcal/mol] | Tm [2] [°C] |
| --- | --- | --- |
| GTTCGTCGAAAGACCAAC (((.(((....))).))) | -15.9 | 30.9 |
| GCGGTTCTCCGC ((((....)))) | -31.9 | 58.3 |
| GATCGCAGCTGCGATC ((((((....)))))) | -41 | 69.3 |
| GTTGCTCCGAAAGGAAAC (((..(((....)))))) | -10 | 28.1 |
| GGTCCAGGAAACTGGGCC ((.((((....)))).)) | -43.4 | 60.2 |
| GGAATGGGAAACCGTTTC (.((.((....)).)).) | -18 | 30.7 |
| GATCGGTACACCGATC ((((((....)))))) | -40.4 | 62.2 |
| GGTGTGGGAAACCGTACC (((..((....))..))) | -24.1 | 36.8 |
| GCTAGGCGAAAGCCAGGC ((..(((....)))..)) | -16.8 | 54.9 |
| GATCAATCTATTGATC ((((((....)))))) | -43.2 | 49.8 |
| GATCGCGCGTGCGATC ((((((....)))))) | -26.4 | 67.9 |
| GGCGTCGCGAAAGCGGCC (((..(((....)))))) | -13 | 58.7 |
| GAGTTGGAAACAACTC ((((((....)))))) | -34.6 | 57.3 |
| GATTTAGGAAACTAAGTC ((.((((....)))).)) | -8.37 | 29.6 |
| GATCAGACACCTGATC ((((((....)))))) | -34.1 | 47.1 |
| GACCTGCGAAAGCAAGTC (((.(((....))).))) | -25.3 | 47.1 |
| GGTTTCGAAAGAAAGACC ((((((....)))..))) | -14.4 | 30.1 |
| GTGGCCGGAAACGGCTAC ((.((((....)))).)) | -20.4 | 60.3 |
| GGCAATGCGAAAGCAGCC (((..(((....)))))) | -17.7 | 57.6 |
| GTGAAAGGAAACTTCCAC (((.(((....))).))) | -16.3 | 27.8 |
| GAATCCGAAAGGATCTTC ((((((....)))..))) | -24.5 | 51.3 |
| GGTAGCGAAAGCTGGACC ((((((....)))..))) | -12.6 | 37.4 |
| GCGTGACGAAAGTCCCGC (((.(((....))).))) | -21.9 | 59.8 |

| Sequence | folding enthalpy [1] [kcal/mol] | Tm [2] [°C] |
| --- | --- | --- |
| GCACGGCGAAAGCCTGC (((.(((....)))))) | -18.1 | 58.7 |
| GCACCGCGAAAGCCGGGC ((.(.((....)).).)) | -20.6 | 54.5 |
| GCTGTGCGAAAGCAGTGC ((..(((....)))..)) | -15.8 | 46.6 |
| GTGATCGAAAGATTACAC ((((((....)))..))) | -20 | 38.5 |
| GAGGCTGGAAACGGTCTC (((.(.(....).).))) | -28.5 | 39.6 |
| GCCCCCGAAAGGGATGGC ((((((....)))..))) | -24.1 | 52.1 |
| GGGAACGAAAGTTTCCCC ((((((....)))..))) | -19.9 | 53.5 |
| GTTGTCGAAAGACGTAAC ((((((....)))..))) | -11.3 | 31.9 |
| GATCGCTGTCGCGATC ((((((....)))))) | -30.2 | 68.4 |
| GATCGTGGAAACACAATC (((.(((....))).))) | -17.6 | 34.3 |
| GCCGATCGAAAGATGGC (((.(((....)))))) | -26.7 | 54.5 |
| GTTGGAGGAAACTTCAGC (.((.((....)).)).) | -12.7 | 30.5 |
| CGGACGGAAACGTATCCG ((((((....)))..))) | -17.5 | 36.7 |
| GCCGACGGAAACGCCGGC ((((.((....)).)))) | -38.7 | 63 |
| GGCTATTCGAAAGAAGCC (((..(((....)))))) | -25.2 | 37.7 |
| GGTTGTGGAAACACAATC (.(((((....))))).) | -29.7 | 47.9 |
| GCGGTCTGCCGC ((((....)))) | -22.7 | 62.1 |
| GTAGAACGAAAGTTTAC (((.(((....)))))) | -9.99 | 27.4 |
| GATCACCGTTGTGATC ((((((....)))))) | -39.8 | 55.4 |
| CGACATCGGAAACGATCG (((..(((....)))))) | -12.7 | 34 |
| GGCATAGGAAACTATGTC (.(((((....))))).) | -35 | 45.7 |
| GTAATGAAAATTAC (((((....))))) | -15.6 | 34.1 |
| GTGCTGGGAAACCAGTGC (..((((....))))..) | -27.9 | 47.5 |

| Sequence | folding enthalpy [1] [kcal/mol] | Tm [2] [°C] |
| --- | --- | --- |
| CGCGGAAAATTCCGCG ((((((....)))))) | -32 | 68.3 |
| GCTGCAGGAAACTGTAGC (((.(((....))).))) | -34.3 | 52 |
| GGTGGGGGAAACCCTGCC ((..(((....)))..)) | -27.9 | 47.8 |
| GCTCCGCGAAAGCAGAGC ((((.((....)).)))) | -31.6 | 64 |
| GAGCCTGGAAACAGGCCC (.(((((....))))).) | -10.9 | 47.8 |
| GCGAAGCGAAAGCGTGGC ((.(.((....)).).)) | -10.5 | 47.3 |
| GACGGGAAACCGTC (((((....))))) | -29 | 58.6 |
| GCGAGCGGAAACGTTCGC ((((.((....)).)))) | -41.2 | 63.4 |
| GATGTACGAAAGTAAATC (((.(((....))).))) | -23.9 | 35.5 |
| GACGGTGGAAACGTCGTC ((((..(....)..)))) | -31.6 | 54.8 |
| GTTGGCGGAAACGCCAGC (.(((((....))))).) | -15.4 | 58.2 |
| GGTGTTCCGAAAGGAACC (((..(((....)))))) | -9.16 | 47.7 |
| GGAGACCGAAAGGTTTCC (((.(((....))).))) | -41.5 | 55.5 |
| GATCCTGTATAGGATC ((((((....)))))) | -41.6 | 59 |
| GCCCCGGGAAACCGAGGC (((.(((....))).))) | -29.5 | 54.1 |
| GTGATGGGAAACCATCGC (.(((((....))))).) | -23.7 | 55.1 |
| GTTCCCGAAAGGGAAAAC ((((((....)))..))) | -10.8 | 41 |
| GATCGAGAAGTCGATC ((((((....)))))) | -31.1 | 55.4 |
| GTTAGGGGAAACCCTAAC (((((((....))))))) | -40.5 | 57.9 |
| GGCATTGGAAACAGTGCC ((((.((....)).)))) | -43 | 52.2 |
| GCTACCGAAAGGTGGAGC ((((((....)))..))) | -15.3 | 41.3 |
| GATCTCCCTTGAGATC ((((((....)))))) | -39.4 | 52.6 |
| GCAGAGCGAAAGCTGAGC ((..(((....)))..)) | -11.8 | 43.1 |
